ChEMBL document CHEMBL1143746, “Synthesis and biological evaluation of sulfonylhydrazone-substituted imidazo[1,2-a]pyridines as novel PI3 kinase p110alpha inhibitors” (Bioorg Med Chem, 2007)

What was measured:
[1] = test system: A-375; assay: Inhibition of serum-induced proliferation of human A375 cells; assay type: functional, cell-based
Outline: (§1)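 Cells were grown in DMEM with 10% FBS and penicillin/streptomycin and seeded at 1 × 10⁴ per well onto pre-spotted compound. After 46 h, Alamar blue was added. Fluorescence (ex 544/em 590 nm) was read 2 h later.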

[2] = target: Phosphatidylinositol 4,5-bisphosphate 3-kinase catalytic subunit alpha isoform (Bos taurus, UniProt P32871); assay: Inhibition of GST-tagged bovine p110-alpha expressed in SF9/Baculovirus system by SPA
[3] = test system: A549; assay: Inhibition of serum-induced proliferation of human A549 cells; assay type: functional, cell-based; outline: as §1
[4] = test system: HeLa; assay: Inhibition of serum-induced proliferation of human HeLa cells; assay type: functional, cell-based; outline: as §1
[5] = target: Phosphatidylinositol 4,5-bisphosphate 3-kinase catalytic subunit gamma isoform (Homo sapiens, UniProt P48736); assay: Inhibition of His-tagged human p110gamma expressed in SF9/Baculovirus system by SPA
[6] = test system: MCF7; assay: Inhibition of serum-induced proliferation of human adriamycin-resistant MCF7 cells; assay type: functional, cell-based
[7] = test system: MCF7; assay: Inhibition of serum-induced proliferation of human MCF7 cells; assay type: functional, cell-based
[8] = target: Phosphatidylinositol 4-phosphate 3-kinase C2 domain-containing subunit beta (Homo sapiens, UniProt O00750); assay: Inhibition of glu-tagged PI3K C2-beta expressed in SF9/Baculovirus system by SPA
[9] = test system: HeLa; assay: Suppression of tumor growth in human HeLa cell xenografted BALB/c nude mouse at 50 mg/kg/day, ip after 2 weeks; assay type: functional; conditions: route intraperitoneal
Outline: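 Female Balb/c-nu/nu mice, five per group, received 5 × 10⁶ HeLa cells subcutaneously in the hind quarters. Once tumors reached about 100 mm³, the compound was given i.p. at 50 mg/kg daily for 2 weeks. Tumor growth was compared with vehicle, and body weight was monitored.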

Chain of Phosphatidylinositol 4,5-bisphosphate 3-kinase catalytic subunit alpha isoform (P32871 whole entry, canonical isoform): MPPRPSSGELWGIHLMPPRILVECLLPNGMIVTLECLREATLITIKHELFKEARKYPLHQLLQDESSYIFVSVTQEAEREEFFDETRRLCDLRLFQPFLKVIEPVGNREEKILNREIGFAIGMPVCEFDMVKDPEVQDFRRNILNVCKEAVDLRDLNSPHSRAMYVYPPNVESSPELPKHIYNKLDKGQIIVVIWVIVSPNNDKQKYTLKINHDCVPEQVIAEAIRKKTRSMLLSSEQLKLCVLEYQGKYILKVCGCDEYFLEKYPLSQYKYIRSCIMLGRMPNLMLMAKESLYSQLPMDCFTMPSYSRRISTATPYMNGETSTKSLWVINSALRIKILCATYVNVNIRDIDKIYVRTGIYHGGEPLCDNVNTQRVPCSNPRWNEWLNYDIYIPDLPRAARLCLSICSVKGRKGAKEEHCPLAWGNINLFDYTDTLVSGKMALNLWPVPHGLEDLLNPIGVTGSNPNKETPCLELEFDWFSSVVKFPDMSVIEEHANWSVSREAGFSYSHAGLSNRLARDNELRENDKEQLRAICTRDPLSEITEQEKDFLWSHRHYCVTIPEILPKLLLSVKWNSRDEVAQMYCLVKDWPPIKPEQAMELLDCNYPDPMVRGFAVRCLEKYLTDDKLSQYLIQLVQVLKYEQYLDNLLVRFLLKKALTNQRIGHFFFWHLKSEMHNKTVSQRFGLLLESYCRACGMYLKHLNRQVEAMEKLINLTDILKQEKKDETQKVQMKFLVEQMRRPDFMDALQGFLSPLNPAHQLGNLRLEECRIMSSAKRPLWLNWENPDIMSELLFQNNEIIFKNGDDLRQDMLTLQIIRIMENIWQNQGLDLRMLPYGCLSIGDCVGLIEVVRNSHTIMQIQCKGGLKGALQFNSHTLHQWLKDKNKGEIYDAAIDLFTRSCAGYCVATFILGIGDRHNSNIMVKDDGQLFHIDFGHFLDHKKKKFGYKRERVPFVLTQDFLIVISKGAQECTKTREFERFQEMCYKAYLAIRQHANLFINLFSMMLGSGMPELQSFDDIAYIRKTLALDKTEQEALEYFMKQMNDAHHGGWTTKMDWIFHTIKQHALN
Chain of Phosphatidylinositol 4-phosphate 3-kinase C2 domain-containing subunit beta (O00750 whole entry, the tested form may be a part): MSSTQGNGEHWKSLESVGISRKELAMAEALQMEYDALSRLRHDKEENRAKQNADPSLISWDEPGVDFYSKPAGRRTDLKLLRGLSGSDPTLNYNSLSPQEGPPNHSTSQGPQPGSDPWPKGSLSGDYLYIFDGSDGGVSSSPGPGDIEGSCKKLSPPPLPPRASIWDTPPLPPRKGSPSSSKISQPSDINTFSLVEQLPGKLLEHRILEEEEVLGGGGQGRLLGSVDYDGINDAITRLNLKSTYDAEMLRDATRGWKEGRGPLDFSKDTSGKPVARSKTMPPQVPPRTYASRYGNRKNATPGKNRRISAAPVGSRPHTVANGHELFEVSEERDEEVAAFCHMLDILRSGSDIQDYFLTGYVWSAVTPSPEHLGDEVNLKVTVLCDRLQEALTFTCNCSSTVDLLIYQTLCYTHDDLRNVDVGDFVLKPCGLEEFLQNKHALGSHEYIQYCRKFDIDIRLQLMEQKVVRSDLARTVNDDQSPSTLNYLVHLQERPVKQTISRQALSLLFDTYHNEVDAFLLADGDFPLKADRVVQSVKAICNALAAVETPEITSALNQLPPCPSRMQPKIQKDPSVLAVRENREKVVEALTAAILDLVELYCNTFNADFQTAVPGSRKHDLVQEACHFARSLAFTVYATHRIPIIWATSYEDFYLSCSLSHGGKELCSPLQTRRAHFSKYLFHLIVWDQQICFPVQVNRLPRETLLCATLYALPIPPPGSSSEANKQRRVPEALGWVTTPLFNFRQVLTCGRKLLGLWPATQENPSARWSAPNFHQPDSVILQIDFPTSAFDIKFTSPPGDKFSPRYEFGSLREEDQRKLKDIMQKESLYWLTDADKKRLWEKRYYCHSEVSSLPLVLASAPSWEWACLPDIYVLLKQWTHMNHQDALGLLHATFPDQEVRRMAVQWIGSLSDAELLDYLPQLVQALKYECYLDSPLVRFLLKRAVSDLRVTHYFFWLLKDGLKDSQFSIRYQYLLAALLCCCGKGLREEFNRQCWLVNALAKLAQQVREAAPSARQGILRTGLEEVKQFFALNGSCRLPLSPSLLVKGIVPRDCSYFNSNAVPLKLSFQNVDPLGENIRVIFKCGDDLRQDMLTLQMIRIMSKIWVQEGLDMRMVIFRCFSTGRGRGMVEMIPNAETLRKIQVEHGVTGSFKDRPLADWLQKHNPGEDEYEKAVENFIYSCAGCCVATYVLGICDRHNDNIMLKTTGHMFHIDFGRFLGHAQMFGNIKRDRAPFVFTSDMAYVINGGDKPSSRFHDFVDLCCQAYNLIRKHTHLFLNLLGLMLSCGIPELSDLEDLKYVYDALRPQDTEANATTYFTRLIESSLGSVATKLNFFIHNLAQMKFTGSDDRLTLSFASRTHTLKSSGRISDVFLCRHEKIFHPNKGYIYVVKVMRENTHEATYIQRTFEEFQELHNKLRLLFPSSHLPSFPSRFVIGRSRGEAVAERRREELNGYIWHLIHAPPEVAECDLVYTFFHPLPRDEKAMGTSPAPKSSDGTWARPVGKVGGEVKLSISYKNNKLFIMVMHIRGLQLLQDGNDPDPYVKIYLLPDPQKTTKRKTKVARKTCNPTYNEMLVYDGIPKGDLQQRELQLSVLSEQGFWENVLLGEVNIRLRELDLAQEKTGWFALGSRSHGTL
Chain of Phosphatidylinositol 4,5-bisphosphate 3-kinase catalytic subunit gamma isoform (P48736 whole entry, canonical isoform): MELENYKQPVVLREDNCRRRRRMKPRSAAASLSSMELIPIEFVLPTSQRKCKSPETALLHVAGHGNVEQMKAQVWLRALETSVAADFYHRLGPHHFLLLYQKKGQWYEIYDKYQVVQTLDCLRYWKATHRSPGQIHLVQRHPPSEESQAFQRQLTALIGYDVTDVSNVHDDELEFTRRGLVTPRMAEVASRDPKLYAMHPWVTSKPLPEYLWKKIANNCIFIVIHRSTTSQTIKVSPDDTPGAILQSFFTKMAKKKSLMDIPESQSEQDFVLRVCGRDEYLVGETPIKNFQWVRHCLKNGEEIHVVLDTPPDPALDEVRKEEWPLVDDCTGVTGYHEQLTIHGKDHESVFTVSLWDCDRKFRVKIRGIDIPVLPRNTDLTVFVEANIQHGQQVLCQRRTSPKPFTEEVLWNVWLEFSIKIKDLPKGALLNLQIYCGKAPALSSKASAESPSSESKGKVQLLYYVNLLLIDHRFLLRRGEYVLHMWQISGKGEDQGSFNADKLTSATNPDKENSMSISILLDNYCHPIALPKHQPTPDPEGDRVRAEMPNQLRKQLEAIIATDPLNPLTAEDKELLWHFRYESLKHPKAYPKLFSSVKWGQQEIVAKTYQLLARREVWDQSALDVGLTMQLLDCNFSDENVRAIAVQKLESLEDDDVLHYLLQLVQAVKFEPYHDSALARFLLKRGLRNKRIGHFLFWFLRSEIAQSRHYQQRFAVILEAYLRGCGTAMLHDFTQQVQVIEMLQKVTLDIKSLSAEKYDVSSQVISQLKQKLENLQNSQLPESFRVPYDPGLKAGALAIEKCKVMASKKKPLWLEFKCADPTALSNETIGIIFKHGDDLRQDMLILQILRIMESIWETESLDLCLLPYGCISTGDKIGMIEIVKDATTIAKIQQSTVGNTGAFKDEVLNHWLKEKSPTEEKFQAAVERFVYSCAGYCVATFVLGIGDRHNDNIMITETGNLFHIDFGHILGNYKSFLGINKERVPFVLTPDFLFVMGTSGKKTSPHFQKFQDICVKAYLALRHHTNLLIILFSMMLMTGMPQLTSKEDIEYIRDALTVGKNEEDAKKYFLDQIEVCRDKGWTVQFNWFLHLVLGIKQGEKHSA

**Q.** For Cc1ccc([N+](=O)[O-])cc1S(=O)(=O)n1ccc(-c2c(C)nc3ccc(Br)cn23)n1, which IC50 [1] is on record?
**A.** 730 nM

**Q.** Which results are given for C/C(=N\NS(=O)(=O)c1cc([N+](=O)[O-])ccc1C)c1cnc2ccc(Br)cn12?
**A.** IC50 [2]: 17 nM; IC50 [1]: 12000 nM

**Q.** How did the IC50 [2] turn out when Cc1ccc([N+](=O)[O-])cc1S(=O)(=O)N/N=C/c1cnc2ccc(Br)cn12 was run?
**A.** 21 nM

**Q.** What about the IC50 [1] of the same compound?
**A.** 9000 nM

**Q.** How did the IC50 [2] turn out when C/C(=N\N(C)S(=O)(=O)c1cc([N+](=O)[O-])ccc1C)c1cnc2ccc(Br)cn12 was run?
**A.** 81 nM

**Q.** And the IC50 [1]?
**A.** 20000 nM

**Q.** How did the IC50 [2] turn out when C/C(=N\N(C)S(=O)(=O)c1cc([N+](=O)[O-])ccc1C)c1c(C)nc2ccc(Br)cn12 was run?
**A.** 170 nM

**Q.** C/C(=N\NS(=O)(=O)c1cc([N+](=O)[O-])ccc1C)c1c(C)nc2ccc(Br)cn12 was tested. Which IC50 [2] did it give?
**A.** 400 nM

**Q.** Which IC50 [1] does the source give for Cc1nc2ccccn2c1-c1ccn(S(=O)(=O)c2ccc(F)cc2)n1 here?
**A.** 23000 nM

**Q.** What does the source list for Cc1ccc([N+](=O)[O-])cc1S(=O)(=O)N(C)/N=C/c1cnc2ccc(F)cn12?
**A.** IC50 [2]: 5.3 nM; IC50 [1]: 180 nM

**Q.** CCOC(=O)c1ccc2ncc(/C=N/N(C)S(=O)(=O)c3cc([N+](=O)[O-])ccc3C)n2c1 was tested. Which IC50 [2] did it give?
**A.** 340 nM

**Q.** What about the IC50 [1] of the same compound?
**A.** 9350 nM

**Q.** Cc1ccc([N+](=O)[O-])cc1S(=O)(=O)N(C)/N=C/c1cnc2ccc(Cl)cn12 was tested. Which IC50 [2] did it give?
**A.** 0.77 nM

**Q.** What about the IC50 [1] of the same compound?
**A.** 56 nM

**Q.** How did the IC50 [2] turn out when Cc1ccc([N+](=O)[O-])cc1S(=O)(=O)N(C)/N=C/c1cnc2ccc(C(F)(F)F)cn12 was run?
**A.** 14 nM

**Q.** What about the IC50 [1] of the same compound?
**A.** 90 nM

**Q.** Which results are given for Cc1ccc([N+](=O)[O-])cc1S(=O)(=O)N(C)/N=C/c1cnc2ccc(C#N)cn12?
**A.** IC50 [2]: 0.26 nM; IC50 [1]: 33 nM

**Q.** Cc1ccc([N+](=O)[O-])cc1S(=O)(=O)N(C)/N=C/c1cnc2ccc(Br)cn12.Cl was tested. Which IC50 [3] did it give?
**A.** 69 nM

**Q.** What about the IC50 [4] of the same compound?
**A.** 51 nM

**Q.** And the IC50 [5]?
**A.** 40 nM

**Q.** What about the IC50 [6] of the same compound?
**A.** 39 nM

**Q.** What about the IC50 [7] of the same compound?
**A.** 19 nM

**Q.** And the IC50 [8]?
**A.** 100 nM

**Q.** What about the Activity [9] of the same compound?
**A.** 62%

**Q.** What about the IC50 [1] of the same compound?
**A.** 58 nM

**Q.** For Cc1ccc([N+](=O)[O-])cc1S(=O)(=O)N(C)/N=C/c1cnc2ccc(C(N)=O)cn12, which IC50 [2] is on record?
**A.** 780 nM

**Q.** What about the IC50 [1] of the same compound?
**A.** 8960 nM

**Q.** Which IC50 [2] does the source give for Cc1ccc2ncc(/C=N/N(C)S(=O)(=O)c3cc([N+](=O)[O-])ccc3C)n2c1 here?
**A.** 6 nM

**Q.** And the IC50 [1]?
**A.** 120 nM

**Q.** With O=c1cc(N2CCOCC2)oc2c(-c3ccccc3)cccc12 [LY-294002] as the compound, how does the IC50 [1] read?
**A.** 8400 nM
